PolyA inhibitor: yeast polyadenylation inhibition. S. cerevisiae SKY197-pL101 polyadenylation reporter, beta-gal luminescence; efflux-impaired pdr1/pdr3 knockout yeast; score 100 = 6 SD above DMSO. activity score, % at 12 µM. hit rate 0.02% among 300,000;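 active = lowest replicate activity score at least 50, where 100 means six control SD above control mean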;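 note: yeast exposed to compound for 9 h at 30 °C; higher score means more reporter readthrough which indicates perturbed polyadenylation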
Beta apoptosis: beta cell apoptosis inhibition; INS-1E cytokine-induced death, ATP luminescence, 48 h; percent of positive-control rescue, neutral wells zero; protection from apoptosis, % (test concentration not listed); hit rate 0.8% among 300,000; AID 435005;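 active = Every replicate reaches about 75%, or at least half do and their mean reaches it too, limit read from the data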;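 note: higher means more ATP so stronger rescue from cytokine killing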
HIF activator: HIF pathway transcriptional activation; U2OS HRE-luciferase reporter, luminescence; normalized: DMSO 0%, desferrioxamine 100%; activation, % at 7.5 µM (by protocol); hit rate 0.32% among 300,000; AID 1910;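 active = mean activation of at least 10% of the iron chelator positive control signal, with at least half of replicates also reaching 10%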
CSC inhib: cancer stem cell inhibition | cancer stem cell-like cells viability, luminescence | inhibition, % at 7.5 µM | hit rate 1.1% among 300,000 | AID 2717; in the data active = inhibition above about 75%; tested in HMLE shEcad cells
T cruzi repl: T. cruzi replication inhibition. T. cruzi beta-gal in NIH3T3, luminescence, 90 h. inhibition, % (no concentration beside the values). hit rate 1.4% among 300,000. AID 1885;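 active = mean inhibition across valid replicates above about 55%, limit read from the data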;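 note: signal also drops with host cell toxicity which is not excluded here; higher percent means less beta-gal luminescence so fewer parasites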
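Assay system: NIH/3T3 fibroblasts plus reporter T. cruzi. Amount: NIH/3T3 cells, 5,000 per well. Buffer or medium: DMEM, 2% fetal bovine serum. Doses: compound pinned at 50 nL/well, DMSO. Schedule: ≥90 h infection period, 3 h prior cell attachment. Signal: luminescent β-galactosidase signal after 60 min lysis. Read-out: parasite load inhibition, %.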
Calb FLC: C. albicans growth modulation with fluconazole. C. albicans CaCi-2 (fluconazole-resistant clinical isolate) + fluconazole, Alamar Blue growth, 48 h. growth inhibition, % (no concentration beside the values). hit rate 0.57% among 300,000;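 active = growth inhibition above about 58% in most replicates, limit read from the data, passing the limit was not always enough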;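 note: all wells also contain fluconazole at 8 µg/ml as a sub-toxic cotreatment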
Hits are given with their value; 0 = inactive; ? = inconclusive; - = not tested or not shown. Only some compounds are listed: those with a hit (about 3.1% of all), similar ones and a draw of the others.

SMILES	PolyA inhibitor	Beta apoptosis	HIF activator	CSC inhib	T cruzi repl	Calb FLC
O=C(c1ccc2c(c1)OCO2)C1CCCN(Cc2ccc3nsnc3c2)C1 (stereo not drawn)	0	0	0	0	0	0
COc1cccc2sc(=NC(=O)CCS(=O)(=O)c3ccc(C)cc3)n(C)c12	0	-	0	0	0	0
Cc1nonc1OCCN1CCN(c2ccc([N+](=O)[O-])cc2)CC1	0	0	0	0	0	0
COc1ccccc1/C=N/Nc1cc(C)nc(N2CCOCC2)n1	0	0	0	0	0	0
COc1ccc(C)cc1NC(=O)C(Sc1nnnn1C)c1ccccc1 (stereo not drawn)	0	0	0	0	0	95.2
Cc1cc(C(F)(F)F)nc(SCC(=O)Nc2c(C)n(C)n(-c3ccccc3)c2=O)n1	0	-	0	0	0	0
COc1ccc(-n2c(CNc3ccc(C)cc3)nnc2SCC(=O)Nc2nc(-c3ccccc3)cs2)cc1	0	85.7	0	0	0	0
COc1ccc(CCN2CC(C(=O)NCc3cccc4[nH]ccc34)CCC2=O)cc1 (stereo not drawn)	0	0	0	0	0	0
COc1ccc(CN2CCN(Cc3ccc(Br)cc3)CC2)c(OC)c1OC	0	0	0	0	0	-
CC1=CC(=C2C(=O)c3ccccc3C2=O)C=C(C)O1	0	0	0	0	0	0
COc1ccc(-c2cc(=O)oc3c(O)c(O)ccc23)cc1	0	0	0	0	0	0
O=C(CSc1ccc(Cl)cc1)Nc1nnc(-c2ccco2)o1	0	0	0	0	0	84.5
Cc1ccc2nc(-c3cccnc3)c(Nc3ccccc3C)n2c1	0	0	0	0	0	0
CCCCCc1cc(=O)oc2c(C(CCN3CCCC(C)C3)c3ccc(N(C)C)cc3)c(OC)cc(OC)c12 (stereo not drawn)	0	0	0	108.9	0	0
Cc1cccc(-c2nc3c(c(SCC(=O)N4CCCC4)n2)COC(C)(C)C3)c1	0	0	0	0	0	0
CCOc1ccc(-c2c[n+]3c(n2-c2ccccc2)CCCCC3)cc1	0	98	0	0	66	?
COc1ccc(-n2c(-c3ccc(Br)cc3)c[n+]3c2CCC3)cc1	0	76	0	0	0	0
CC(=O)Cn1cnc2c(cnn2-c2ccc(C)c(C)c2)c1=O	0	0	0	0	0	0
O=C(COC(=O)c1ccc2c(c1[N+](=O)[O-])C(=O)c1ccccc1C2=O)NC1CC1	-	0	0	0	66	0
O=C(CCl)c1ccc2c(c1)CCN2C(=O)C1CCCCC1	0	0	0	0	90	0
Cc1ccc(CSc2ccc(-c3ccc4c(c3)OCO4)nn2)cc1	0	0	0	79	0	0
Cn1c(CN2CCCC(C(=O)c3ccc4c(c3)OCO4)C2)nc2ccccc21 (stereo not drawn)	0	0	0	0	73	0
COc1ccc(-n2c(Cc3cccn3C)nnc2SCC(=O)Nc2cccc(Cl)c2)cc1	0	0	0	117.1	0	0
COc1ccc(-c2nn(-c3ccccc3)cc2/C=N/N2C(=O)CSC2=S)cc1	0	105.9	0	108.4	0	0
CCC(=O)Nc1cccc2cccnc12	0	0	0	0	0	0
SMILES	PolyA inhibitor	Beta apoptosis	HIF activator	CSC inhib	T cruzi repl	Calb FLC
NS(=O)(=O)c1ccc(N/N=C/c2cn(-c3ccccc3)nc2-c2cccs2)cc1	0	0	0	81.5	0	0
O=C(CSc1nc(-c2ccco2)cc(C(F)(F)F)n1)NCCc1ccccc1	0	0	0	0	0	98.2
Cc1cccc(/N=C/c2sc3ccccc3c2O)n1	0	0	0	0	0	0
O=c1c(F)cn(C2CCCO2)c(=O)n1Cc1c(F)cccc1Cl (stereo not drawn)	0	0	0	0	0	107
O=C(CSc1nnc(-c2cccnc2)o1)N1CCCCC1	0	0	0	0	0	0
COc1ccc(/C=C/C(=O)C2CC2)cc1COc1c(C)cccc1C	0	0	0	0	0	97
O=C1c2ccccc2C(=O)N1c1ccc(Cl)cc1	0	0	0	0	0	?

Source: PubChem
